ChEMBL document CHEMBL4219255, “Targeting Transient Receptor Potential Vanilloid 1 (TRPV1) Channel Softly: The Discovery of Passerini Adducts as a Topical Treatment for Inflammatory Skin Disorders” (J Med Chem, 2018)
The source made the active and inactive calls. The calls are words filed in the database; no cut-off is given here.

Legend:
[1] = Drug metabolism in human HaCaT cells assessed as residual substrate levels at 25 uM up to 240 mins by HPLC-UV analysis; assay type: ADME, cell-based; conditions: read-out: Stability
[2] = Drug metabolism in human keratinocytes assessed as residual substrate levels at 50 uM up to 120 mins by HPLC-UV analysis; assay type: ADME, cell-based, Keratinocyte; conditions: read-out: Stability
[3] = target: T1, Liver carboxylesterase 1 (Homo sapiens, UniProt P23141); experiment: Drug metabolism assessed as recombinant human CE1-mediated compound hydrolysis by measuring rate constant at 50 uM up to 30 mins by LC-UV analysis; assay type: ADME; conditions: 0.5 h
T1 sequence (P23141 whole entry): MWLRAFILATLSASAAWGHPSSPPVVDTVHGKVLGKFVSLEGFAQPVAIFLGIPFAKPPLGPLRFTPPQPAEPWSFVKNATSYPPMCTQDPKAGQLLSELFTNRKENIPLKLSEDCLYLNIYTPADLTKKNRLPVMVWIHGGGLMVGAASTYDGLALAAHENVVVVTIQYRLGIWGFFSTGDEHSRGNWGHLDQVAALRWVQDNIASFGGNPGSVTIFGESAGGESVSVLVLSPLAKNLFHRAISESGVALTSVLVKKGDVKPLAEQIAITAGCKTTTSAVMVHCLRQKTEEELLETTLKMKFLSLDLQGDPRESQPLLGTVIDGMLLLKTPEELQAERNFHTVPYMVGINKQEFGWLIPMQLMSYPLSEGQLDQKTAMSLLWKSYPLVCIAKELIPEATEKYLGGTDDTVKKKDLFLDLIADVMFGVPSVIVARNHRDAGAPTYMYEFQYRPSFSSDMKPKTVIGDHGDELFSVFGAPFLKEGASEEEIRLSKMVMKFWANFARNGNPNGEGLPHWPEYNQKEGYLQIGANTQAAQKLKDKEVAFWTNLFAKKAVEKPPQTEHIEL
Outline: (§1)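 Recombinant human carboxylesterase isoforms 1 and 2 were each incubated with the test ester. Hydrolysis was followed by HPLC-UV, tracking the disappearance of the substrate over incubation time relative to the initial amount. Chromatograms were also checked for peaks of the expected hydrolysis metabolites.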

[4] = target: T2, Liver carboxylesterase 1 (CE1) (Homo sapiens, UniProt P23141); experiment: Drug metabolism assessed as recombinant human CE1-mediated compound hydrolysis by measuring compound half life at 50 uM up to 30 mins by LC-UV analysis; assay type: ADME; outline: as §1
T2 sequence (P23141 whole entry): T1 sequence (P23141 whole entry)

[5] = target: T3, Cocaine esterase (CE2) (Homo sapiens, UniProt O00748); experiment: Drug metabolism assessed as recombinant human CE2-mediated compound hydrolysis by measuring compound half life at 50 uM up to 30 mins by LC-UV analysis; assay type: ADME; outline: as §1
T3 sequence (O00748 whole entry): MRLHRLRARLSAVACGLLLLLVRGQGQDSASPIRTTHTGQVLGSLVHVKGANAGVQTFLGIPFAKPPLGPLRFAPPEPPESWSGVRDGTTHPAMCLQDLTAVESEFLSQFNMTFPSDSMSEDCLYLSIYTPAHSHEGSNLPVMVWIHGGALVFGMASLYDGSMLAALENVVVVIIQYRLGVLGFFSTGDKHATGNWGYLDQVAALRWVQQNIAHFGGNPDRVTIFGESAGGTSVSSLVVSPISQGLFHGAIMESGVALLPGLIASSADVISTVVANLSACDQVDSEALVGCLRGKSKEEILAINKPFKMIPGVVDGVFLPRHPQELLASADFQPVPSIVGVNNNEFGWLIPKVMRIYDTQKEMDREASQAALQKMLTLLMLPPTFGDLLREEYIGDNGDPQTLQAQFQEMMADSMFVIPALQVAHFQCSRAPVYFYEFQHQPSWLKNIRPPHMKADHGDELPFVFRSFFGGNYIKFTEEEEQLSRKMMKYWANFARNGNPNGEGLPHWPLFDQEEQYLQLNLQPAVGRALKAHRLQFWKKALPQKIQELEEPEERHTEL

[6] = target: Transient receptor potential cation channel subfamily V member 1 (Rattus norvegicus) (UniProt O35433); experiment: Modulatory activity against TRPV1 in Wistar rat neonatal dorsal root ganglia assessed as reduction in capsaicin-evoked action potential by measuring mean spike frequency ratio (P2/P1) at 10 uM by microelectrode array analysis (reference value: 0.87 +/- 0.04)
Sequence of Transient receptor potential cation channel subfamily V member 1 (Rattus norvegicus) (O35433 whole entry): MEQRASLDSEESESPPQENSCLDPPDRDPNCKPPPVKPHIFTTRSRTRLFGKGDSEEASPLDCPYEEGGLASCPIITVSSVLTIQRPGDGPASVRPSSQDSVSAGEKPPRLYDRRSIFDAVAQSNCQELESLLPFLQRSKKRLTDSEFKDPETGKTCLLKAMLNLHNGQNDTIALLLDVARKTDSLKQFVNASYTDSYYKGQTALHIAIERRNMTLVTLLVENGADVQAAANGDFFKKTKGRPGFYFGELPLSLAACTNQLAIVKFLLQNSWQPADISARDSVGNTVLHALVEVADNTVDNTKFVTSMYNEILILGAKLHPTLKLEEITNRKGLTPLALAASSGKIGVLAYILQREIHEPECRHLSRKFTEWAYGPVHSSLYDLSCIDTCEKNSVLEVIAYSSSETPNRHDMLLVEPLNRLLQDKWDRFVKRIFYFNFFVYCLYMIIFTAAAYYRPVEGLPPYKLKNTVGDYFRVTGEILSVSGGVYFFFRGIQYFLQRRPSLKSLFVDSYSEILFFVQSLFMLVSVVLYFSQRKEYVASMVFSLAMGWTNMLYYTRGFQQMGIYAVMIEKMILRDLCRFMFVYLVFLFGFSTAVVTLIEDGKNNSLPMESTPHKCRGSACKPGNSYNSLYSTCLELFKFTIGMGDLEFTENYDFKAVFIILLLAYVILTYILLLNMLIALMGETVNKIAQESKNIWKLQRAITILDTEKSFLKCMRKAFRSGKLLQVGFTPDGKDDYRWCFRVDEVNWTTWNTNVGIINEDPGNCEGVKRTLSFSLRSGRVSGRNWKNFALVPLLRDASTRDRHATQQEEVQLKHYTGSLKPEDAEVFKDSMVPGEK
Outline: (§2)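 Capsaicin-evoked action potential firing recorded with test agent at 10 µM. Response expressed as the P2/P1 mean spike frequency ratio.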

[7] = target: Transient receptor potential cation channel subfamily V member 1 (Rattus norvegicus) (UniProt O35433); experiment: Inhibition of TRPV1 in Wistar rat neonatal dorsal root ganglia assessed as reduction in capsaicin-induced neuronal excitability by microelectrode array analysis
[8] = tested on: Mus musculus; experiment: Analgesic activity in CFA-induced thermal hyperalgesia C57BL/6 mouse model assessed as reduction in latency time required to elicit paw withdrawal in response to radiant heat applied to the plantar surface of a hind paw administered as intraplantar injection treated at 24 hrs post CFA injection measured every 30 mins up to 120 mins post dose; assay type: functional, organism-based
[9] = tested on: Mus musculus; experiment: (§3) Analgesic activity in CFA-induced thermal hyperalgesia C57BL/6 mouse model assessed as reduction in latency time required to elicit paw withdrawal in response to radiant heat applied to the plantar surface of a hind paw at 10 to 100 ug administered as intraplantar injection treated at 24 hrs post CFA injection measured at 30 mins post dose; assay type: functional, organism-based
[10] = tested on: Mus musculus; experiment: as §3, with “60” for “30”; assay type: functional, organism-based
[11] = tested on: Mus musculus; experiment: Analgesic activity in CFA-induced thermal hyperalgesia C57BL/6 mouse model assessed as reduction in CFA-induced ipsilateral paw withdrawal administered intravenously treated for 24 hrs post CFA injection; assay type: functional, organism-based
[12] = tested on: Mus musculus; experiment: Analgesic activity in CFA-induced thermal hyperalgesia C57BL/6 mouse model assessed as reduction in CFA-induced ipsilateral paw withdrawal latency at 1 mg/kg, iv treated at 24 hrs post CFA injection measured at 30 to 60 mins post dose; assay type: functional, organism-based
[13] = tested on: Mus musculus; experiment: Analgesic activity in CFA-induced thermal hyperalgesia C57BL/6 mouse model assessed as reduction in CFA-induced ipsilateral paw withdrawal latency at 3 mg/kg, iv treated at 24 hrs post CFA injection measured at 60 to 90 mins post dose; assay type: functional, organism-based
[14] = tested on: Mus musculus; experiment: Antipruritic activity in C57BL/6 mouse histaminergic pruritus model assessed as reduction in licking behavior at 100 ug administered as intraplantar injection pretreated for 30 mins followed by histamine addition measured 10 to 20 mins post histamine instillation; assay type: functional, organism-based
[15] = tested on: Mus musculus; experiment: Antipruritic activity in C57BL/6 mouse non-histaminergic pruritus model assessed as reduction in chloroquine-induced licking behavior at 100 ug administered as intraplantar injection pretreated for 30 mins followed by chloroquine addition measured 10 to 20 mins post chloroquine instillation; assay type: functional, organism-based
[16] = tested on: Mus musculus; experiment: Effect on thermal nociception of the contralateral paw in CFA-induced thermal hyperalgesia C57BL/6 mouse model at 10 to 100 ug administered as intraplantar injection treated at 24 hrs post CFA injection measure up to 120 mins; assay type: ADME, organism-based; conditions: in vivo, other
[17] = tested on: Mus musculus; experiment: Effect on thermal nociception of the contralateral paw in CFA-induced thermal hyperalgesia C57BL/6 mouse model at 1 to 10 mg/kg, iv treated at 24 hrs post CFA injection; assay type: ADME, organism-based; conditions: in vivo
[18] = tested on: Mus musculus; experiment: Toxicity in C57BL/6 mouse assessed as change in body temperature at 10 mg/kg, iv after 120 mins; assay type: organism-based; conditions: in vivo, 2 h
[19] = Drug metabolism in human liver microsomes assessed as sulfate conjugate formation at 50 uM in presence of UDPGA after 60 mins by LC-ESI-MS analysis; assay type: ADME, microsome; conditions: 1 h
[20] = target: Transient receptor potential cation channel subfamily V member 1 (Rattus norvegicus) (UniProt O35433); experiment: Modulatory activity against TRPV1 in Wistar rat neonatal dorsal root ganglia assessed as inhibition of capsaicin-evoked action potential at 10 uM by microelectrode array analysis relative to control; outline: as §2

remaining at 4 h, 25 µM [1]: 98.6%
remaining at 2 h, 50 µM [2]: 22.6%
K [3]: 0.0255 min⁻¹
half-life at 50 µM [4]: 27.2 min
half-life at 50 µM [5]: 12.5 min
Ratio [6]: 0.53
inhibition [7]: Dose-dependent effect
Drug metabolism [19]: Metabolite_Notdetected
inhibition [20]: 43%
Structure (SMILES): CCCCCCCCCCCC(=O)OCC(=O)NCc1cc(OC)c(O)cc1I
Activity [8]: Dose-dependent effect
Activity [9]: Active
Activity [10]: Active
Activity [11]: Dose-dependent effect
Activity [12]: Active
Activity [13]: Active
Activity [14]: Active
Activity [15]: Active
Activity [16]: Non-Toxic
Activity [17]: Non-Toxic
Activity [18]: Non-Toxic
